Experimental data reported in ChEMBL document CHEMBL5724801, “EUbOPEN Chemogenomics Library - Multiplex” (2024).
“And” between values parts separate entries of the source, which are not always exact repeats. Equal values may be shown once.

Columns and labels:
Format in all cases: toxicity, cell-based
[1] = tested on: Fibroblast; experiment: Multiplex assay against human fibroblast
Outline: (§1)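 At seeding, live cells were stained with Hoechst33342, BioTracker Green Microtubule Cytoskeleton Dye, MitoTracker Red and Annexin V Alexa Fluor 680. After compound addition they were imaged on a CQ1 microscope at 37°C and 5% CO2, and CellPathfinder machine-learning gating sorted them into Hoechst high-intensity objects or normal cells, with normal cells further split into healthy, pyknosed or fragmented nuclei and pyknosed cells into mitotic or apoptotic. Tubulin, mitochondrial-mass and membrane-permeability phenotypes are given as per cents of cells with healthy nuclei.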

[2] = tested on: HEK-293T; experiment: Multiplex assay against HEK293T; conditions: human; outline: as §1
[3] = tested on: U2OS; experiment: Multiplex assay against U2OS; conditions: human; outline: as §1
[4] = 12 h, 1 µM, compound concentration 1 uM
[5] = 12 h, 10 µM, compound concentration 10 uM
[6] = 24 h, 1 µM, compound concentration 1 uM
[7] = 24 h, 10 µM, compound concentration 10 uM
[8] = 48 h, 1 µM, compound concentration 1 uM
[9] = 48 h, 10 µM, compound concentration 10 uM

O=C(O)Cc1ccccc1Nc1c(Cl)cccc1Cl [DICLOFENAC]
Population Apoptotic (%) [1, 4]: 43% and 33%
Population Fragmented Nuclei (%) [1, 4]: 14% and 25%
Population Healthy Nuclei (%) [1, 4]: 67% and 49%
Population Hoechst High Intensity Objects (%) [1, 4]: 0% and 2%
Population Membrane Permeable-Phenotype (%) [1, 4]: 1% and 7%
Population Mitochondria Different-Phenotype (%) [1, 4]: 6%
Population Mitotic Cells (%) [1, 4]: 56% and 66%
Population Normal (%) [1, 4]: 99% and 97%
Population Pyknosed Nuclei (%) [1, 4]: 17% and 25%
Population Tubulin-Different-Phenotype (%) [1, 4]: 25% and 49%
Population Apoptotic (%) [1, 5]: 32% and 38%
Population Fragmented Nuclei (%) [1, 5]: 14% and 36%
Population Healthy Nuclei (%) [1, 5]: 68% and 46%
Population Hoechst High Intensity Objects (%) [1, 5]: 0% and 6%
Population Membrane Permeable-Phenotype (%) [1, 5]: 0% and 16%
Population Mitochondria Different-Phenotype (%) [1, 5]: 5% and 8%
Population Mitotic Cells (%) [1, 5]: 68% and 61%
Population Normal (%) [1, 5]: 99% and 93%
Population Pyknosed Nuclei (%) [1, 5]: 17%
Population Tubulin-Different-Phenotype (%) [1, 5]: 24% and 54%
Population Apoptotic (%) [1, 6]: 52% and 35%
Population Fragmented Nuclei (%) [1, 6]: 15% and 28%
Population Healthy Nuclei (%) [1, 6]: 66% and 49%
Population Hoechst High Intensity Objects (%) [1, 6]: 2% and 3%
Population Membrane Permeable-Phenotype (%) [1, 6]: 0% and 12%
Population Mitochondria Different-Phenotype (%) [1, 6]: 4% and 6%
Population Mitotic Cells (%) [1, 6]: 47% and 64%
Population Normal (%) [1, 6]: 97% and 96%
Population Pyknosed Nuclei (%) [1, 6]: 17% and 21%
Population Tubulin-Different-Phenotype (%) [1, 6]: 29% and 50%
Population Apoptotic (%) [1, 7]: 30% and 50%
Population Fragmented Nuclei (%) [1, 7]: 16% and 31%
Population Healthy Nuclei (%) [1, 7]: 68% and 50%
Population Hoechst High Intensity Objects (%) [1, 7]: 5% and 2%
Population Membrane Permeable-Phenotype (%) [1, 7]: 0% and 8%
Population Mitochondria Different-Phenotype (%) [1, 7]: 5% and 10%
Population Mitotic Cells (%) [1, 7]: 69% and 50%
Population Normal (%) [1, 7]: 94% and 97%
Population Pyknosed Nuclei (%) [1, 7]: 15% and 18%
Population Tubulin-Different-Phenotype (%) [1, 7]: 19% and 55%
Population Apoptotic (%) [1, 8]: 85% and 57%
Population Fragmented Nuclei (%) [1, 8]: 21% and 36%
Population Healthy Nuclei (%) [1, 8]: 61% and 53%
Population Hoechst High Intensity Objects (%) [1, 8]: 3% and 5%
Population Membrane Permeable-Phenotype (%) [1, 8]: 4%
Population Mitochondria Different-Phenotype (%) [1, 8]: 4%
Population Mitotic Cells (%) [1, 8]: 15% and 42%
Population Normal (%) [1, 8]: 96% and 94%
Population Pyknosed Nuclei (%) [1, 8]: 16% and 10%
Population Tubulin-Different-Phenotype (%) [1, 8]: 24% and 44%
Population Apoptotic (%) [1, 9]: 73% and 30%
Population Fragmented Nuclei (%) [1, 9]: 22% and 35%
Population Healthy Nuclei (%) [1, 9]: 65% and 50%
Population Hoechst High Intensity Objects (%) [1, 9]: 3%
Population Membrane Permeable-Phenotype (%) [1, 9]: 0% and 4%
Population Mitochondria Different-Phenotype (%) [1, 9]: 3% and 6%
Population Mitotic Cells (%) [1, 9]: 26% and 69%
Population Normal (%) [1, 9]: 96%
Population Pyknosed Nuclei (%) [1, 9]: 12% and 14%
Population Tubulin-Different-Phenotype (%) [1, 9]: 28% and 53%
Population Apoptotic (%) [2, 4]: 36% and 52%
Population Fragmented Nuclei (%) [2, 4]: 7%
Population Healthy Nuclei (%) [2, 4]: 77% and 79%
Population Hoechst High Intensity Objects (%) [2, 4]: 5% and 10%
Population Membrane Permeable-Phenotype (%) [2, 4]: 0%
Population Mitochondria Different-Phenotype (%) [2, 4]: 53% and 61%
Population Mitotic Cells (%) [2, 4]: 63% and 47%
Population Normal (%) [2, 4]: 94% and 89%
Population Pyknosed Nuclei (%) [2, 4]: 14% and 13%
Population Tubulin-Different-Phenotype (%) [2, 4]: 32% and 23%
Total Cell Count [2, 4]: 376 and 324
Population Apoptotic (%) [2, 5]: 30% and 57%
Population Fragmented Nuclei (%) [2, 5]: 7%
Population Healthy Nuclei (%) [2, 5]: 77% and 75%
Population Hoechst High Intensity Objects (%) [2, 5]: 6% and 14%
Population Membrane Permeable-Phenotype (%) [2, 5]: 0%
Population Mitochondria Different-Phenotype (%) [2, 5]: 45% and 68%
Population Mitotic Cells (%) [2, 5]: 69% and 42%
Population Normal (%) [2, 5]: 93% and 85%
Population Pyknosed Nuclei (%) [2, 5]: 14% and 17%
Population Tubulin-Different-Phenotype (%) [2, 5]: 35%
Total Cell Count [2, 5]: 480 and 370
Population Apoptotic (%) [2, 6]: 30% and 45%
Population Fragmented Nuclei (%) [2, 6]: 7% and 6%
Population Healthy Nuclei (%) [2, 6]: 76% and 78%
Population Hoechst High Intensity Objects (%) [2, 6]: 3% and 10%
Population Membrane Permeable-Phenotype (%) [2, 6]: 0%
Population Mitochondria Different-Phenotype (%) [2, 6]: 44% and 37%
Population Mitotic Cells (%) [2, 6]: 69% and 54%
Population Normal (%) [2, 6]: 96% and 89%
Population Pyknosed Nuclei (%) [2, 6]: 15% and 14%
Population Tubulin-Different-Phenotype (%) [2, 6]: 24% and 9%
Total Cell Count [2, 6]: 456 and 418
Population Apoptotic (%) [2, 7]: 25% and 49%
Population Fragmented Nuclei (%) [2, 7]: 10%
Population Healthy Nuclei (%) [2, 7]: 77% and 75%
Population Hoechst High Intensity Objects (%) [2, 7]: 4% and 9%
Population Membrane Permeable-Phenotype (%) [2, 7]: 0%
Population Mitochondria Different-Phenotype (%) [2, 7]: 29% and 50%
Population Mitotic Cells (%) [2, 7]: 74% and 50%
Population Normal (%) [2, 7]: 95% and 90%
Population Pyknosed Nuclei (%) [2, 7]: 12% and 14%
Population Tubulin-Different-Phenotype (%) [2, 7]: 29% and 26%
Total Cell Count [2, 7]: 650 and 462
Population Apoptotic (%) [2, 8]: 23% and 33%
Population Fragmented Nuclei (%) [2, 8]: 11% and 15%
Population Healthy Nuclei (%) [2, 8]: 82% and 79%
Population Hoechst High Intensity Objects (%) [2, 8]: 2%
Population Membrane Permeable-Phenotype (%) [2, 8]: 1%
Population Mitochondria Different-Phenotype (%) [2, 8]: 22% and 16%
Population Mitotic Cells (%) [2, 8]: 76% and 66%
Population Normal (%) [2, 8]: 97%
Population Pyknosed Nuclei (%) [2, 8]: 6% and 4%
Population Tubulin-Different-Phenotype (%) [2, 8]: 15% and 10%
Total Cell Count [2, 8]: 730 and 697
Population Apoptotic (%) [2, 9]: 36%
Population Fragmented Nuclei (%) [2, 9]: 12% and 16%
Population Healthy Nuclei (%) [2, 9]: 80% and 75%
Population Hoechst High Intensity Objects (%) [2, 9]: 3% and 4%
Population Membrane Permeable-Phenotype (%) [2, 9]: 1% and 0%
Population Mitochondria Different-Phenotype (%) [2, 9]: 17% and 36%
Population Mitotic Cells (%) [2, 9]: 63%
Population Normal (%) [2, 9]: 96% and 95%
Population Pyknosed Nuclei (%) [2, 9]: 7%
Population Tubulin-Different-Phenotype (%) [2, 9]: 18% and 17%
Total Cell Count [2, 9]: 883 and 649
Population Apoptotic (%) [3, 4]: 90% and 84%
Population Fragmented Nuclei (%) [3, 4]: 15% and 13%
Population Healthy Nuclei (%) [3, 4]: 78% and 76%
Population Hoechst High Intensity Objects (%) [3, 4]: 5% and 0%
Population Membrane Permeable-Phenotype (%) [3, 4]: 4% and 5%
Population Mitochondria Different-Phenotype (%) [3, 4]: 4% and 2%
Population Mitotic Cells (%) [3, 4]: 10% and 15%
Population Normal (%) [3, 4]: 94% and 99%
Population Pyknosed Nuclei (%) [3, 4]: 6% and 10%
Population Tubulin-Different-Phenotype (%) [3, 4]: 4% and 2%
Total Cell Count [3, 4]: 164
Population Apoptotic (%) [3, 5]: 75% and 72%
Population Fragmented Nuclei (%) [3, 5]: 20% and 14%
Population Healthy Nuclei (%) [3, 5]: 68% and 76%
Population Hoechst High Intensity Objects (%) [3, 5]: 2% and 3%
Population Membrane Permeable-Phenotype (%) [3, 5]: 8%
Population Mitochondria Different-Phenotype (%) [3, 5]: 4% and 3%
Population Mitotic Cells (%) [3, 5]: 25% and 27%
Population Normal (%) [3, 5]: 97% and 96%
Population Pyknosed Nuclei (%) [3, 5]: 11% and 9%
Population Tubulin-Different-Phenotype (%) [3, 5]: 4% and 8%
Total Cell Count [3, 5]: 258
Population Apoptotic (%) [3, 6]: 92% and 87%
Population Fragmented Nuclei (%) [3, 6]: 15% and 19%
Population Healthy Nuclei (%) [3, 6]: 76% and 70%
Population Hoechst High Intensity Objects (%) [3, 6]: 4% and 3%
Population Membrane Permeable-Phenotype (%) [3, 6]: 2% and 5%
Population Mitochondria Different-Phenotype (%) [3, 6]: 2%
Population Mitotic Cells (%) [3, 6]: 7% and 12%
Population Normal (%) [3, 6]: 95% and 96%
Population Pyknosed Nuclei (%) [3, 6]: 7% and 10%
Population Tubulin-Different-Phenotype (%) [3, 6]: 2%
Total Cell Count [3, 6]: 191 and 165
Population Apoptotic (%) [3, 7]: 72% and 81%
Population Fragmented Nuclei (%) [3, 7]: 17% and 15%
Population Healthy Nuclei (%) [3, 7]: 72% and 77%
Population Hoechst High Intensity Objects (%) [3, 7]: 0% and 1%
Population Membrane Permeable-Phenotype (%) [3, 7]: 3% and 5%
Population Mitochondria Different-Phenotype (%) [3, 7]: 1% and 2%
Population Mitotic Cells (%) [3, 7]: 27% and 18%
Population Normal (%) [3, 7]: 99% and 98%
Population Pyknosed Nuclei (%) [3, 7]: 10% and 7%
Population Tubulin-Different-Phenotype (%) [3, 7]: 2% and 4%
Total Cell Count [3, 7]: 311 and 153
Population Apoptotic (%) [3, 8]: 100% and 83%
Population Fragmented Nuclei (%) [3, 8]: 17% and 15%
Population Healthy Nuclei (%) [3, 8]: 71% and 70%
Population Hoechst High Intensity Objects (%) [3, 8]: 4% and 3%
Population Membrane Permeable-Phenotype (%) [3, 8]: 4%
Population Mitochondria Different-Phenotype (%) [3, 8]: 2% and 4%
Population Mitotic Cells (%) [3, 8]: 0% and 16%
Population Normal (%) [3, 8]: 95% and 96%
Population Pyknosed Nuclei (%) [3, 8]: 10% and 14%
Population Tubulin-Different-Phenotype (%) [3, 8]: 2% and 4%
Total Cell Count [3, 8]: 271 and 216
Population Apoptotic (%) [3, 9]: 86% and 100%
Population Fragmented Nuclei (%) [3, 9]: 16% and 12%
Population Healthy Nuclei (%) [3, 9]: 73% and 75%
Population Hoechst High Intensity Objects (%) [3, 9]: 2% and 1%
Population Membrane Permeable-Phenotype (%) [3, 9]: 6%
Population Mitochondria Different-Phenotype (%) [3, 9]: 1%
Population Mitotic Cells (%) [3, 9]: 13% and 0%
Population Normal (%) [3, 9]: 97% and 98%
Population Pyknosed Nuclei (%) [3, 9]: 10% and 11%
Population Tubulin-Different-Phenotype (%) [3, 9]: 2% and 6%
Total Cell Count [3, 9]: 436 and 220
